# ChEMBL document CHEMBL4024768, “Discovery and Optimization of Thiazolidinyl and Pyrrolidinyl Derivatives as Inhaled PDE4 Inhibitors for Respiratory Diseases” (J Med Chem, 2017)
# The source made the active and inactive calls. No cut-off for these calls is given here.
# What was measured:
# [1] = Protein binding in human plasma at 5 uM after 5 hrs by LC-MS/MS analysis; type: ADME, cell-free; conditions: read-out: PPB (converted)
# [2] = Intrinsic clearance in human hepatocytes assessed per million cells at 1 uM measured after 90 mins by LC-MS/MS analysis; type: ADME, cell-based, Hepatocyte; conditions: read-out: CLH
# Outline: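 Compound at 1 μM with hepatocytes (1 million cells/mL) in Leibovitz L-15 at 37 °C, in duplicate. Sampled at 0, 10, 20, 30, 60 and 90 min, quenched with ice-cold acetonitrile, centrifuged, and unchanged compound measured by LC−MS/MS. Included 7-ethoxycoumarin and 7-hydroxycoumarin activity controls and cell-free medium controls.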
# [3] = Metabolic stability in human plasma assessed as compound remaining at 1 uM measured after 60 mins in presence of NADPH by LC-MS/MS analysis; type: ADME, cell-free; conditions: read-out: Stability
# [4] = tested on: Rattus norvegicus; assay: (§1) Anti-inflammatory activity in OVA-induced airway inflammation Brown Norway rat model assessed inhibition of eosinophils recruitment in bronchoalveolar lavage fluid at 0.1 umol/kg administered intratracheally as powder formulation 2 hrs before aerosolized OVA challenge measured at 24 hrs post aerosolized OVA challenge; type: functional; conditions: inhaled or nasal
# Outline: (§2)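 Male Brown Norway rats sensitized i.p. with OVA (1 mg/rat) plus Al(OH)3 (100 mg/rat) in saline on 3 consecutive days. Challenged 2–3 weeks later with nose-only 1% OVA aerosol for 30 min. Lactose-blended dry powder (10 mg/kg total powder) insufflated intratracheally; dose taken from needle weight difference. BAL with 3 × 4 mL HBSS/EDTA/HEPES at 24 h; total and differential counts by automated counter. ED50 from fitted dose–response curve.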
# [5] = tested on: Rattus norvegicus; assay: as §1, with “inflammatory cell infiltration” for “eosinophils recruitment”, “1” for “0.1”; type: functional; outline: as §2
# [6] = tested on: Lung; assay: Cmax in Sprague-Dawley rat lung at 1 umol/kg, it administered as micronized powder measured up to 24 hrs post dose by electrospray LC-MS analysis; type: ADME, tissue-based; parameters: dose 1 umol/kg; conditions: in vivo, inhaled_or_intranasal
# Outline: (§3)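 Sprague-Dawley rats (250−400 g) dosed intratracheally with micronized dry powder blended with coarse lactose, delivered by insufflator under isoflurane anaesthesia. Blood collected in heparinized tubes and spun at 1200g for 15 min. Lung sampled at 0.25, 1, 2, 4, 8, 16 and 24 h, n = 3 per time point.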
# [7] = Tmax in Sprague-Dawley rat lung at 1 umol/kg, it administered as micronized powder measured up to 24 hrs post dose by electrospray LC-MS analysis; type: ADME, tissue-based; conditions: inhaled or intranasal; outline: as §3
# [8] = tested on: Plasma; assay: Tlast in Sprague-Dawley rat plasma at 1 umol/kg, it administered as micronized powder measured up to 24 hrs post dose by electrospray LC-MS analysis; type: ADME, cell-free; conditions: inhaled_or_intranasal; outline: as §3
# [9] = target: cGMP-dependent 3',5'-cyclic phosphodiesterase (Homo sapiens, UniProt O00408); assay: Inhibition of human recombinant PDE2A expressed insect sf9 cells by radiometric assay
# Outline: (§4)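 Human recombinant PDEs expressed in Sf9 cells, except PDE6 purified from bovine retina. Radiometric two-step method, modified from Thompson and Appleman. Five concentrations in duplicate, starting at 30 μM with 1:10 serial dilution, 1% final DMSO.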
# [10] = target: cGMP-inhibited 3',5'-cyclic phosphodiesterase 3A (Homo sapiens, UniProt Q14432); assay: Inhibition of human recombinant PDE3A expressed insect sf9 cells by radiometric assay; outline: as §4
# [11] = target: cGMP-specific 3',5'-cyclic phosphodiesterase (Homo sapiens, UniProt O76074); assay: Inhibition of human recombinant PDE5A expressed insect sf9 cells by radiometric assay; outline: as §4
# [12] = Inhibition of bovine retina PDE6 expressed insect sf9 cells by radiometric assay; parameters: species or system Bos taurus
# [13] = target: High affinity 3',5'-cyclic-AMP phosphodiesterase 7A (Homo sapiens, UniProt Q13946); assay: Inhibition of human recombinant PDE7A expressed insect sf9 cells by radiometric assay; outline: as §4
# [14] = target: High affinity cGMP-specific 3',5'-cyclic phosphodiesterase 9A (Homo sapiens, UniProt O76083); assay: Inhibition of human recombinant PDE9A2 expressed insect sf9 cells by radiometric assay; outline: as §4
# [15] = target: Dual 3',5'-cyclic-AMP and -GMP phosphodiesterase 11A (Homo sapiens, UniProt Q9HCR9); assay: Inhibition of human recombinant PDE11A4 expressed insect sf9 cells by radiometric assay; outline: as §4
# [16] = target: Cytochrome P450 3A4 (Homo sapiens, UniProt P08684); assay: Binding affinity to human liver microsomes CYP3A4 at 1 uM; type: ADME
# Outline: (§5)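 Off-target screening panel of about 400 receptors, enzymes and ion channels, run at 1 μM. Result expressed as % binding.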
# [17] = target: Cytochrome P450 2C19 (Homo sapiens, UniProt P33261); assay: Binding affinity to human liver microsomes CYP2C19 at 1 uM; type: ADME; outline: as §5
# [18] = organism: Rattus norvegicus; assay: Binding affinity to rat imidazoline I2 receptor; outline: as §5
# [19] = tested on: Lung; assay: Drug uptake in Sprague-Dawley rat lung at 1 umol/kg, it administered as micronized powder measured at 24 hrs post dose by electrospray LC-MS analysis; type: ADME, tissue-based; conditions: in vivo, inhaled_or_intranasal; outline: as §3
# [20] = Drug metabolism in human hepatocytes assessed as (S)-1-(3-(dimethylcarbamoyl)phenylsulfonyl)pyrrolidine-2-carboxylic acid metabolite formation at 10 uM after 60 mins by LC-MS/MS analysis; type: ADME, cell-based, Hepatocyte; conditions: 1 h
# Outline: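 Pooled mixed-sex cryopreserved human hepatocytes (1 million cells/mL) in Leibovitz L-15 at 37 °C, compound at 10 μM in duplicate. Sampled at 0 and 60 min. Protein-free supernatant evaporated under nitrogen, reconstituted in mobile phase and analysed by LC−MS/MS. Cell-free medium incubation for 60 min as control.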
# [21] = target: T1, Sterol O-acyltransferase 1 (Rattus norvegicus) (UniProt O70536); assay: Binding affinity to rat hepatic Acyl CoA-cholesterol acyltransferase at 1 uM; outline: as §5
# T1 sequence (whole entry): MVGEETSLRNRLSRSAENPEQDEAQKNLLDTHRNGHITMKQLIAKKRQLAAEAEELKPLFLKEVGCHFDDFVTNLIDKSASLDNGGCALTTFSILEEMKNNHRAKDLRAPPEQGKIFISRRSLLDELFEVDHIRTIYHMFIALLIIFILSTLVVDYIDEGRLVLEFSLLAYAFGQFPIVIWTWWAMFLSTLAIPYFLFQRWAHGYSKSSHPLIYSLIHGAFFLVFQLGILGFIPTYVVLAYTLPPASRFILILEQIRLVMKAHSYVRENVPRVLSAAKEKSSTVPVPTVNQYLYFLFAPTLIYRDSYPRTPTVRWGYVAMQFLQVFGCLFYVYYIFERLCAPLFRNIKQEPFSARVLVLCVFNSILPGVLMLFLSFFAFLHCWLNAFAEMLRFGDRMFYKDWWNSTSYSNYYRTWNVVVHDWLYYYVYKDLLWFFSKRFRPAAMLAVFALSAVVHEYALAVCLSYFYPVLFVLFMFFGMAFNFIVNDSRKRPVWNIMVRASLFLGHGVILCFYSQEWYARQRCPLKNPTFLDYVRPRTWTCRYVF
# cGMP-dependent 3',5'-cyclic phosphodiesterase, sequence (O00408 whole entry): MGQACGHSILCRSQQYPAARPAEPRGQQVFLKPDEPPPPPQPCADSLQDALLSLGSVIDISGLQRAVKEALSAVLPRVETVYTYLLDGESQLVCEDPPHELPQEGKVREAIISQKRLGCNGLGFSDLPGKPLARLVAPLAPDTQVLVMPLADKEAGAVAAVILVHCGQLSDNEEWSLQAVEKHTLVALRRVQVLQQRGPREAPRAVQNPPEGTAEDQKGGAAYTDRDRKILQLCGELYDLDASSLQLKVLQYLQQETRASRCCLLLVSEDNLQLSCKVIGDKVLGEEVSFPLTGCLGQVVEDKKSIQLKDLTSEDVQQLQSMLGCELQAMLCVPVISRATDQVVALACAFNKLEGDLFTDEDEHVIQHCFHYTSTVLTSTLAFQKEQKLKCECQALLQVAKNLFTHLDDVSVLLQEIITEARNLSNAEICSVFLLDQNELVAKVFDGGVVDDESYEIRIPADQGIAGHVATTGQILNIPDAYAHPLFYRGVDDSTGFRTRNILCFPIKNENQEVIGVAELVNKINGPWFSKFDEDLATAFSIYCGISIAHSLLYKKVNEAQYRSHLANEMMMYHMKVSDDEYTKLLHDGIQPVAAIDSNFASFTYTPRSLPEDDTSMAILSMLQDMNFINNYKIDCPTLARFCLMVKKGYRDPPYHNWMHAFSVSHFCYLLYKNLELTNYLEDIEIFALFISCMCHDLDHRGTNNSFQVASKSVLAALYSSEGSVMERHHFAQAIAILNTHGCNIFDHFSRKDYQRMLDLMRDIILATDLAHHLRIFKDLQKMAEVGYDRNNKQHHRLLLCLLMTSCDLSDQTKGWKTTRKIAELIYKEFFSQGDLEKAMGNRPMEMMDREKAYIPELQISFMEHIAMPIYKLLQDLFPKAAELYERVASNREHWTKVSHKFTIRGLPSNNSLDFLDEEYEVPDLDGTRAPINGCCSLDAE
# High affinity cGMP-specific 3',5'-cyclic phosphodiesterase 9A, sequence (O76083 whole entry): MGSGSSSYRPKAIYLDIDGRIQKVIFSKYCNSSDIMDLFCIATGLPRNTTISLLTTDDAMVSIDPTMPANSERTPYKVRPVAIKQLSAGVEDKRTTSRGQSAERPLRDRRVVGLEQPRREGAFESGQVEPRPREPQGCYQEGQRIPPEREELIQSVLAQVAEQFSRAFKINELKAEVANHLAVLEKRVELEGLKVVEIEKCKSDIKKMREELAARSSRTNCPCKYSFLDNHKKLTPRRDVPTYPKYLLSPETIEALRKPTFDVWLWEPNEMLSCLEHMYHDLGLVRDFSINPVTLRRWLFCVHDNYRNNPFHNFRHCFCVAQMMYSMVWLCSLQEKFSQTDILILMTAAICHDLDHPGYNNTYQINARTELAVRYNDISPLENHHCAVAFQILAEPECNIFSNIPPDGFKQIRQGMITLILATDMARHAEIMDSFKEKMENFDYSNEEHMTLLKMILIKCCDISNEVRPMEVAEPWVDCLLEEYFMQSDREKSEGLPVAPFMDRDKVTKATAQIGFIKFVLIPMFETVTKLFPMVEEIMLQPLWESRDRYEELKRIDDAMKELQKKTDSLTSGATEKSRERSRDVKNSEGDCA
# High affinity 3',5'-cyclic-AMP phosphodiesterase 7A, sequence (Q13946 whole entry): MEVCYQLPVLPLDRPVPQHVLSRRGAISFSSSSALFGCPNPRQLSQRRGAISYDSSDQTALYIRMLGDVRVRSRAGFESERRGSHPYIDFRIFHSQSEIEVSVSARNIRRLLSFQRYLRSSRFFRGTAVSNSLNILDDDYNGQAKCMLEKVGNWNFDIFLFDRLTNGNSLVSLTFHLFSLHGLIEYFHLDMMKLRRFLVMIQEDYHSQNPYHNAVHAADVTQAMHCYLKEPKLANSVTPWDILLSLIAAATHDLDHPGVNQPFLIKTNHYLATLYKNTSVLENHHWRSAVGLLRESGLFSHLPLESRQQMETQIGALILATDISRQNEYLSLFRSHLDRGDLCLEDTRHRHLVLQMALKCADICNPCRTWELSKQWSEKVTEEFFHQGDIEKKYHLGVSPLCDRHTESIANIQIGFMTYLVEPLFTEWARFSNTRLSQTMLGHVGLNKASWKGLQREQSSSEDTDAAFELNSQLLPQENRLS
# Cytochrome P450 3A4, sequence (P08684 whole entry): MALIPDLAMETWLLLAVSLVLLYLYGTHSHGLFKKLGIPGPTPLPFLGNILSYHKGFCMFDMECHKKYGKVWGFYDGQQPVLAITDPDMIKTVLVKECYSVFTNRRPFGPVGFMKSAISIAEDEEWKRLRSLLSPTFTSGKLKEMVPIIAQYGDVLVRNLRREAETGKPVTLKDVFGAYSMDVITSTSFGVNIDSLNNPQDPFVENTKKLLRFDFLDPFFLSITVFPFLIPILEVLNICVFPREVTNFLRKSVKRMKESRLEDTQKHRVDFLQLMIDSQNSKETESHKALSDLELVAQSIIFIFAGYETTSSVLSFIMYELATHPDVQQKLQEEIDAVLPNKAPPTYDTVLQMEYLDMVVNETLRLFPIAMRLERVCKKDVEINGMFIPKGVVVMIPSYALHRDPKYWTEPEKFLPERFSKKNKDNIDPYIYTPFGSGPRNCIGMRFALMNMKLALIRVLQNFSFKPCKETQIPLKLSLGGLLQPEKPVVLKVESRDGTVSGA
# cGMP-inhibited 3',5'-cyclic phosphodiesterase 3A, sequence (Q14432 whole entry): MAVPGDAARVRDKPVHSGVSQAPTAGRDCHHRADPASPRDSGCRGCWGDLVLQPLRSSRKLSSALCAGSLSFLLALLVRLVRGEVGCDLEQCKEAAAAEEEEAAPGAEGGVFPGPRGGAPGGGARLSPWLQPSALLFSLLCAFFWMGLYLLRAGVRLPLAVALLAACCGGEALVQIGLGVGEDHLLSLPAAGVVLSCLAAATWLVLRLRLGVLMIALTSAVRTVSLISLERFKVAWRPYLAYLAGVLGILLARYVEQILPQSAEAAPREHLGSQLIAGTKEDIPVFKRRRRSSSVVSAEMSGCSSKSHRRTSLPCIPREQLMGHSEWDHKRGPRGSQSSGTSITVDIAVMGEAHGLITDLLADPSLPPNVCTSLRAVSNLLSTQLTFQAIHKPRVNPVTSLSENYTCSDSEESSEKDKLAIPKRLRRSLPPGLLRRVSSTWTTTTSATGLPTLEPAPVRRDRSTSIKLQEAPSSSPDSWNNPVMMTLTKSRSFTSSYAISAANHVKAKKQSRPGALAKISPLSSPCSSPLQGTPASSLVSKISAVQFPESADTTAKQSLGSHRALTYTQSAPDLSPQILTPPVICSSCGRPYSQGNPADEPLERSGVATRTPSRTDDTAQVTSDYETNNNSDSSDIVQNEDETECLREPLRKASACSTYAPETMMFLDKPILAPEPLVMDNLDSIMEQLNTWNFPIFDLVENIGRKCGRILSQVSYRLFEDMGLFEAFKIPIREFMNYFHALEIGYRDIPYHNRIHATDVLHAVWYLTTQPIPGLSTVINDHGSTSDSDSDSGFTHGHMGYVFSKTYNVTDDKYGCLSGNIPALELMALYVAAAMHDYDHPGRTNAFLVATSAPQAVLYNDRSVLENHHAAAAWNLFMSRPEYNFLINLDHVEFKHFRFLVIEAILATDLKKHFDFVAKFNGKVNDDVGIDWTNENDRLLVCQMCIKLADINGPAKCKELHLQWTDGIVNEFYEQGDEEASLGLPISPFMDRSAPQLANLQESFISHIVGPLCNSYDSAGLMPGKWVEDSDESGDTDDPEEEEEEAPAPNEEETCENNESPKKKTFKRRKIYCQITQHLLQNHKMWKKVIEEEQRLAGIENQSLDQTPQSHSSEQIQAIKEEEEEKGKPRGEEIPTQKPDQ
# Dual 3',5'-cyclic-AMP and -GMP phosphodiesterase 11A, sequence (Q9HCR9 whole entry): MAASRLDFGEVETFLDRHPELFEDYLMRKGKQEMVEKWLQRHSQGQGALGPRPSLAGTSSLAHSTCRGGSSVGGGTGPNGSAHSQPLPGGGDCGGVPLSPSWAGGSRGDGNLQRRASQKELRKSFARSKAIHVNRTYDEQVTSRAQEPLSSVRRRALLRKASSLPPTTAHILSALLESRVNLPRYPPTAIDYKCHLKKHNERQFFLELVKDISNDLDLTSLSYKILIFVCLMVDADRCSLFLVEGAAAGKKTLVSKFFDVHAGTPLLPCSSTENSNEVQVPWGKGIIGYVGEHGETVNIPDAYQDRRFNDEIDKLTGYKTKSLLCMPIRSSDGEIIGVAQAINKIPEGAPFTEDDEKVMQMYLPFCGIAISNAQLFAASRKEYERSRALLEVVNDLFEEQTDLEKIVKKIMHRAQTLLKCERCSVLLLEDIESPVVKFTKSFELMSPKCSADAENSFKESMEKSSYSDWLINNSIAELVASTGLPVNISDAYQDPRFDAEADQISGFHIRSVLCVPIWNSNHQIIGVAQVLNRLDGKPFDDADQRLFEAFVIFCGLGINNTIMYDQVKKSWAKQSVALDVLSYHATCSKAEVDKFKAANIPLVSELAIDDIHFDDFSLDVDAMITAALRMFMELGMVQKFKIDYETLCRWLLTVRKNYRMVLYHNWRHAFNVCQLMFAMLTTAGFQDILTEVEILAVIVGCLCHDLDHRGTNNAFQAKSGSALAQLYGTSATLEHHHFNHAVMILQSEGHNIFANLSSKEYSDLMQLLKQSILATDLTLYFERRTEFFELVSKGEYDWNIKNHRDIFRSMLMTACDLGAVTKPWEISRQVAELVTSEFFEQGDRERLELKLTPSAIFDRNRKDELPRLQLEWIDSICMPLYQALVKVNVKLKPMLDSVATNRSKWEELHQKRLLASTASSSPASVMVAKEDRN
SMILES,"fraction unbound at 5 h, 5 µM [1]",hepatocyte CLint at 1 µM [2] [µL/min/1e6 cells],"remaining at 1 h, 1 µM [3] [%]",Cmax [6] [nmol/g],Tmax [7] [min],Tlast [8] [h],IC50 [9] [µM],IC50 [10] [µM],IC50 [11] [µM],IC50 [12] [µM],IC50 [13] [µM],IC50 [14] [µM],IC50 [15] [µM],Activity [16] [%],Drug uptake [19] [nmol/g],further results
CN(C)C(=O)c1cccc(S(=O)(=O)N2CCS[C@H]2C(=O)O[C@@H](Cc2c(Cl)c[n+]([O-])cc2Cl)c2ccc(OC(F)F)c(OCC3CC3)c2)c1,0.0021,82.5,98,16.06,15,8,> 30,6.21,4.61,5.78,0.66,> 30,> 30,84,0.22,inhibition in vivo at 0.1 µmol/kg [4]: 50%; inhibition [5]: Active; Activity [17]: 69%; Activity [18]: 60%
CN(C)C(=O)c1cccc(S(=O)(=O)N2CCC[C@H]2C(=O)O[C@@H](Cc2c(Cl)c[n+]([O-])cc2Cl)c2ccc(OC(F)F)c(OCC3CC3)c2)c1 (relative stereo),0.0035,95.5,108,16.24,4.98,8,> 30,> 30,13.9,> 30,3.46,> 30,> 30,73,0.128,Drug metabolism [20]: Metabolite_Notdetected; Activity [21]: 50%
